Screening data: PubChem BioAssay, Johns Hopkins Ion Channel Center
TRPC6 activator: activates the mouse TRPC6 cation channel; Q61143; HEK293-TRPC6 membrane potential dye fluorescence; active compounds read high; B-score at 10 µM; 0.13% of 310,000 active; AID 2550;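 active means B-score of the integrated fluorescence ratio above library mean plus 3 SD, and starting fluorescence ratio within library mean plus 5 SD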;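 further: higher score means more depolarization so channel activation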
TRPC4 agonist: opens the mouse TRPC4 cation channel; AID 2237; 0.49% of 310,000 active; HEK293 TRPC4beta/mu-opioid, Fluo4 calcium fluorescence; active compounds read high; B-score at 10 µM;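 active means B-score above 5 SD of library B-scores, and initial fluorescence ratio not above library mean plus 5 SD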;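 further: positive B-score marks a calcium rise read as TRPC4 activation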
Target sequence (Q9QUQ5 whole entry, looked up): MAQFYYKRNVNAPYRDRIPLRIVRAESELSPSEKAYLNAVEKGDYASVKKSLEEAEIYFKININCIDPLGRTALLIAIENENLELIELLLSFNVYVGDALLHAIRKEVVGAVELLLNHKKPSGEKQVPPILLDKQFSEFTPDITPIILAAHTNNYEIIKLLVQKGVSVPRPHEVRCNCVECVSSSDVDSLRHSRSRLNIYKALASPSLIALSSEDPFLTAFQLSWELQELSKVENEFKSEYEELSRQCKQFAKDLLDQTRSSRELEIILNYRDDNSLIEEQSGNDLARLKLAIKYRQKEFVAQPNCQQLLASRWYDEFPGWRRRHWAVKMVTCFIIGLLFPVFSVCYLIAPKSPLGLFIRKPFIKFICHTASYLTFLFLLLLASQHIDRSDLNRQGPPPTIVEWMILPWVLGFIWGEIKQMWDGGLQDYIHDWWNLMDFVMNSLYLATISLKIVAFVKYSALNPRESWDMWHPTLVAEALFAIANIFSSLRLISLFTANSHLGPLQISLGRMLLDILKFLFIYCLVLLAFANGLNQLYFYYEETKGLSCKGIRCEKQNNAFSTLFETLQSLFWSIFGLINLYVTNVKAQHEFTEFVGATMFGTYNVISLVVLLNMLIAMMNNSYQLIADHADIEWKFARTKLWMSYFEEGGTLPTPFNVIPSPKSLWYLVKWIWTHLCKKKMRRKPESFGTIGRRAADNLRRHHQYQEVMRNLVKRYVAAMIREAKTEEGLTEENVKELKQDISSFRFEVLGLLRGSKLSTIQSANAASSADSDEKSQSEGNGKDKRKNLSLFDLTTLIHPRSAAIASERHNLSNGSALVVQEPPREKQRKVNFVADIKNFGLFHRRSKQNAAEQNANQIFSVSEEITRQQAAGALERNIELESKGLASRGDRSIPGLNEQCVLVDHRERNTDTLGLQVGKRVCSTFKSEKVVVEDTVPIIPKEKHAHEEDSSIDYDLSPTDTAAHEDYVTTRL
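Test system: HEK293 cells stably co-expressing mouse TRPC4beta and mu-opioid receptor | Schedule: Fluo4 dye loading 45 min at room temperature, 110 s recording | Measured by: Kinetic Fluo4 calcium fluorescence, 5 s baseline at 1 Hz | Evaluation: B score of integrated ratio | Controls: Buffer (low) and maximal DAMGO (high)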
TRPC6 inh: inhibitors of mouse TRPC6 channel. HEK293-TRPC6, membrane potential dye, ACh-evoked depolarization; active compounds read low. B-score at 10 µM. 1.1% of 310,000 active. AID 2553;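 active means B-score under library mean minus 3 SD, initial fluorescence not abnormally high, positive integrated signal ratio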;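 further: B-score derived from integrated fluorescence ratio over the kinetic read; more negative B-score means stronger inhibition of depolarization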
TRPC4 block: inhibitors of mouse TRPC4 channel. B-score at 10 µM. AID 2247. HEK293 TRPC4beta/mu-opioid, DAMGO-evoked Fluo4 calcium flux; active compounds read low. 0.39% of 300,000 active. Q9QUQ5;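 active means B-score over 3 SD under the library average, no early fluorescence shift, positive overall ratio signal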
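Material: HEK293 cells with stable TRPC4beta plus mu-opioid receptor expression / Probe or stimulus: DAMGO in two steps, submaximal then maximal / Compound: single concentration per test compound / Technique: kinetic Fluo4 fluorescence imaging of calcium influx / Read-out: per-well B score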
TRPC4 potent: allosterically enhances the mouse TRPC4 cation channel; AID 2227; 0.42% of 310,000 active; HEK293 TRPC4beta/mu-opioid, DAMGO EC20, Fluo-4 Ca2+ flux; active compounds read high; B-score at 10 µM; Q9QUQ5;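 active means B-score of calcium response area above 5 SD of library B-scores, with initial fluorescence ratio within 5 SD of library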;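 further: B-score of integrated fluorescence ratio over time as area under calcium response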
TRPC4 spec 2: second check of whether TRPC6 inhibitors also affect mouse TRPC4 | shares compounds with TRPC6 inh | HEK293 TRPC4/MOR, membrane potential dye fluorescence; channel activated by saturating DAMGO dose | inhibition, % at 10 µM | 42% of 920 active | AID 2776;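 active means compounds whose fluorescence signal differed from control wells by over 3 SD, either direction, in both duplicate plates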
TRPC4 spec: mouse TRPC4 off-target activity of TRPC6 inhibitors. shares compounds with TRPC6 inh. HEK293 TRPC4/mu-opioid, membrane potential fluorescence. activity change, negative = inhibition, % at 10 µM. 61% of 920 active;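 active means rise or fall in signal beyond 3 SD of buffer-only wells in both replicate plates, either sign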;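 further: integrated kinetic ratio of fluorescence range over baseline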
HEK293 MPD ctr 2-1: parental HEK293 nonspecific activity of TRPC6 inhibitors, second screen. shares compounds with TRPC6 inh. parental HEK293 membrane potential dye fluorescence; maximal acetylcholine challenge after compound addition. signal change vs control, % at 10 µM. 31% of 920 active;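 active means membrane potential signal moving either way by over 3 SD of the maximum-effect control, in both duplicate plates, meaning non-specific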
HEK293 MPD ctr-1: checks TRPC6 inhibitor effects in parental HEK293 cells | 60% of 920 active | parental HEK293 membrane potential dye fluorescence | AID 2780 | membrane potential signal change, % at 10 µM | shares compounds with TRPC6 inh;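 active means membrane potential signal shifting up or down by more than 3 SD of buffer-only wells, on both duplicate plates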
HEK293 MPD ctr-2: parental HEK293 nonspecific activity of TRPC6 modulators | shares compounds with TRPC6 inh | membrane potential dye fluorescence | membrane potential signal change, % at 10 µM | 51% of 2,400 active | AID 488924;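 active means membrane potential signal moves up or down beyond 5 SD from buffer-only wells, on both duplicate plates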
HEK293 MPD ctr 2-2: second counter-screen for TRPC6 modulators: effect in parental HEK293 cells; AID 488926; 14% of 2,400 active; shares compounds with TRPC6 inh; inhibition, % at 10 µM; membrane potential dye fluorescence; after compound, maximal acetylcholine stimulation;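 active means membrane potential signal drops by more than 5 SD from the mean control signal, in both duplicate plates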;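 further: plate controls were acetylcholine ECmax control wells for no effect and buffer only wells for full effect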
TRPC4/MOR mod: tests whether TRPC6 modulators also affect mouse TRPC4. shares compounds with TRPC6 inh. HEK293 TRPC4/mu-opioid, membrane potential fluorescence. percent change from control (negative = decrease, positive = increase), % at 10 µM. 69% of 2,400 active. AID 488927;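 active means membrane potential signal moved up or down beyond 5 SD of buffer control wells, in both duplicate plates, actives on both sides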;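 further: plate controls were assay buffer wells for no effect and DAMGO maximal-effect wells for full effect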
TRPC4/MOR inh 2: mouse TRPC4 off-target activity of TRPC6 modulators, second screen; 55% of 2,400 active; inhibition, % at 10 µM; HEK293 TRPC4/mu-opioid, membrane potential dye fluorescence; stimulated with maximal-effect DAMGO; AID 488928; shares compounds with TRPC6 inh;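 active means drop in membrane potential signal beyond 5 SD of the control wells in both duplicate plates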;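 further: TRPC4 counter screen for TRPC6 hits run under conditions tuned for TRPC6 not TRPC4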
TRPC6 inh conf: confirmation of mouse TRPC6 inhibitors | shares compounds with TRPC6 inh | HEK293-TRPC6, membrane potential dye, ACh-evoked depolarization | inhibition, % at 10 µM | 43% of 3,300 active;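 active means fluorescence ratio falls more than 5 SD below the full-stimulation control mean, in both duplicate runs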;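 further: integrated fluorescence ratio of peak minus minimum over baseline after agonist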
TRPC6 act conf: confirmation of mouse TRPC6 activators; activation, % at 10 µM; 11% of 2,800 active; AID 488961; shares compounds with TRPC6 inh; HEK293-TRPC6 membrane potential dye fluorescence, FDSS;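 active means ratio signal rise beyond 5 SD above unstimulated control wells' mean, seen in both duplicate runs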;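 further: plate controls were buffer EC0 wells for no effect and acetylcholine ECmax response for full effect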
Numbers without * were called inactive; i = inactive; nt = no result shown; + = active, no number; ! = repeats disagree. Compounds with a hit are over-represented: about 2.3% of the library has one in this group of screens.

SMILES	TRPC6 activator	TRPC4 agonist	TRPC6 inh	TRPC4 block	TRPC4 potent	HEK293 MPD ctr-2	HEK293 MPD ctr 2-2	TRPC4/MOR mod	TRPC4/MOR inh 2	TRPC6 inh conf	TRPC6 act conf	others
Cc1ccc(C(=O)Nc2cccc(C(=O)N/N=C/c3ccc(F)cc3)c2)cc1	i	i	-5.96*	i	i	i	i	i	i	i	i
COc1cc(S(=O)(=O)NCc2ccccc2)ccc1Br	i	i	i	i	i	nt	nt	nt	nt	nt	nt
O=C1c2cccc3cccc(c23)C(=O)N1CC1CCN(CC(O)COc2ccc3ccccc3c2)CC1 (stereo not given)	i	i	i	i	i	nt	nt	nt	nt	nt	nt
CCOC(=O)c1cn(CC)c2cc3c(cc2c1=O)OCO3	i	i	-5.79*	i	i	-126.0%*	i	-31.5%*	32.5%*	i	i
O=C(COC(=O)c1cc(S(=O)(=O)N2CCOCC2)ccc1F)NCc1ccco1	i	i	-6.24*	i	i	i	i	i	i	i	i
CCOc1ccc(NC(=O)C2C(c3ccccc3)C2(Cl)Cl)cc1 (stereo not given)	i	i	i	i	i	nt	nt	nt	nt	nt	nt
COC(=O)c1ccc(OCC(=O)c2cccc(OC)c2)cc1	i	i	i	i	i	nt	nt	nt	nt	nt	nt
Cc1ccc(C)n1-c1ccc(C(=O)NC2CCN(Cc3ccccc3)CC2)cc1	i	i	-5.09*	i	i	i	i	i	36.0%*	i	i
Cc1ccccc1NC(=S)NCc1ccccc1	i	i	i	i	i	nt	nt	nt	nt	nt	nt
O=C(O)Cn1c(O)c(C=Nc2ccccc2)sc1=S	i	i	-11.6*!	i	i	nt	nt	nt	nt	i	i	TRPC4 spec 2=i;TRPC4 spec=i;HEK293 MPD ctr 2-1=i;HEK293 MPD ctr-1=i
COc1ccccc1CCC(=O)Nc1ccc(C)cc1Cl	i	i	i	i	i	nt	nt	nt	nt	nt	nt
CS(=O)(=O)N1CCN(C(=O)C2c3ccccc3Oc3ccccc32)CC1	i	i	-5.7*	i	i	i	i	18.0%*	i	42.5%*	nt
C[n+]1c2n(c3ccccc31)N=C(c1ccc(-c3ccccc3)cc1)CS2	i	i	i	i	i	nt	nt	nt	nt	nt	nt
Cc1ccc(C(=O)NNC2=Nc3cccc4cccc2c34)cc1	i	i	-5.33*	i	i	i	i	i	i	i	i
CCCn1c(=N)c(C(=O)NC2CCCC2)cc2c(=O)n3cccc(C)c3nc21	i	i	-6.84*	i	i	nt	nt	nt	nt	78.1%*	i	TRPC4 spec 2=62.5%*;TRPC4 spec=-14.0%*;HEK293 MPD ctr 2-1=-32.5%*;HEK293 MPD ctr-1=-170.5%*
COc1cc(OC)c(C(=O)N(CCc2ccccc2)Cc2ccccc2)cc1OC	i	i	-6.89*	i	i	nt	nt	nt	nt	i	i	TRPC4 spec 2=i;TRPC4 spec=15.5%*;HEK293 MPD ctr 2-1=i;HEK293 MPD ctr-1=9.0%*
Cc1cc(-c2ccc(Cl)cc2Cl)c(C#N)c(=O)[nH]1	i	i	i	i	i	nt	nt	nt	nt	nt	nt
CC(CCc1ccccc1)NC(=O)C(=O)c1c[nH]c2ccccc12 (stereo not given)	i	i	i	i	i	nt	nt	nt	nt	nt	nt
Cc1ccc2nc(C)cc(N3CCOCC3)c2c1	i	i	-10.8*	i	i	-300.5%*	96.5%*	-45.0%*	69.0%*	75.0%*	i
COc1cccc(C(=O)C2CCCN(Cc3cccn3-c3ccccn3)C2)c1 (stereo not given)	i	i	-5.92*	-7*	i	145.5%*	i	14.0%*	84.5%*	59.5%*	nt
CCOc1ccc(/C=C/c2nc(C#N)c(NCCCN(C)C)o2)cc1	i	i	-5.47*	i	i	i	i	i	55.5%*	38.5%*	i
COc1ccc(C(=O)C2CN(c3ccccc3)CC2c2ccc(Cl)cc2)cc1 (stereo not given)	i	i	i	i	i	nt	nt	nt	nt	nt	nt
COc1ccc(C(=O)Nc2ccc(N3CCN(C(=O)c4ccccc4C)CC3)cc2)cc1	i	i	i	i	i	nt	nt	nt	nt	nt	nt
O=C1Nc2ccccc2OC1CC(=O)N1CCN(c2cccc(C(F)(F)F)c2)CC1 (stereo not given)	i	i	-9.73*	i	i	nt	nt	nt	nt	i	i	TRPC4 spec 2=i;TRPC4 spec=i;HEK293 MPD ctr 2-1=i;HEK293 MPD ctr-1=i
COc1ccc(CN2CN(S(=O)(=O)c3cccs3)c3nc4ccccc4nc32)cc1	i	i	i	i	i	nt	nt	nt	nt	nt	nt
CNC(=O)c1cc2cc(OC)ccc2oc1=O	i	i	i	i	i	nt	nt	nt	nt	nt	nt
c1ccc(-n2cc(CN3CCCC(CN4CCCC4)C3)c(-c3ccc4c(c3)OCO4)n2)cc1 (stereo not given)	i	i	-5.81*	i	i	i	i	i	73.0%*	i	i
COCCn1c(SCC(=O)N(C(C)C)C(C)C)nnc1-c1cc2ccccc2cc1O	i	i	-5.12*	i	i	i	i	i	i	42.5%*	nt
